Laboratory results as given in ChEMBL document CHEMBL1255475, “Mutant prevention concentrations of four carbapenems against gram-negative rods” (2010).
In brackets after ≈: the same amount, converted by molar mass.

Assays:
Assay type in all cases: functional
Escherichia coli [1] = assay: Antibacterial activity against beta-lactamase-negative Escherichia coli E345 incubated up to 7 days by agar dilution method; details: E345, 168 h
Klebsiella pneumoniae [2] = assay: Antibacterial activity against beta-lactamase-positive ESBL-positive Klebsiella pneumoniae E475 incubated up to 7 days by agar dilution method; details: E475, 168 h
Klebsiella pneumoniae [3] = assay: Antibacterial activity against beta-lactamase-positive ESBL-positive Klebsiella pneumoniae E453 incubated up to 7 days by agar dilution method; details: E453, 168 h
Summary of the method: (§1)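 MIC by CLSI agar dilution, with quality-control strains in each run. Beta-lactamase status was set by 30 μg cefazolin Kirby-Bauer disk diffusion. ESBL status was set by cefotaxime and ceftazidime disks (30 μg) with and without clavulanic acid (10 μg).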

Klebsiella pneumoniae [4] = assay: Antibacterial activity against beta-lactamase-positive ESBL-positive Klebsiella pneumoniae E457 incubated up to 7 days by agar dilution method; details: E457, 168 h; summary of the method: as §1
Klebsiella pneumoniae [5] = assay: Antibacterial activity against beta-lactamase-positive ESBL-negative Klebsiella pneumoniae E507 incubated up to 7 days by agar dilution method; details: E507, 168 h
Summary of the method: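 MPC determination: overnight cultures on blood trypticase soy agar at 35°C in air were resuspended in 0.9% saline, and CFU were counted on drug-free Mueller-Hinton agar. […] Growth was retested by agar dilution to confirm mutants. MPC was the lowest concentration preventing resistant-mutant growth.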

Escherichia coli [6] = assay: Antibacterial activity against beta-lactamase-negative Escherichia coli E348 incubated up to 7 days by agar dilution method; details: E348, 168 h
Escherichia coli [7] = assay: Antibacterial activity against beta-lactamase-negative Escherichia coli E409 […] by agar dilution method
Escherichia coli [8] = assay: Antibacterial activity against beta-lactamase-positive ESBL-negative Escherichia coli E415 incubated up to 7 days by agar dilution method; details: E415, 168 h; summary of the method: as §1
Escherichia coli [9] = assay: Antibacterial activity against beta-lactamase-positive ESBL-negative Escherichia coli E437 incubated up to 7 days by agar dilution method; details: E437, 168 h; summary of the method: as §1
Escherichia coli [10] = assay: Antibacterial activity against beta-lactamase-positive ESBL-positive Escherichia coli E452 incubated up to 7 days by agar dilution method; details: E452, 168 h; summary of the method: as §1
Escherichia coli [11] = assay: Antibacterial activity against beta-lactamase-positive ESBL-negative Escherichia coli E430 incubated up to 7 days by agar dilution method; details: E430, 168 h; summary of the method: as §1
Escherichia coli [12] = assay: Antibacterial activity against beta-lactamase-positive ESBL-positive Escherichia coli E459 incubated up to 7 days by agar dilution method; details: E459, 168 h; summary of the method: as §1
Escherichia coli [13] = assay: Antibacterial activity against beta-lactamase-positive ESBL-positive Escherichia coli E451 incubated up to 7 days by agar dilution method; details: E451, 168 h; summary of the method: as §1
Klebsiella pneumoniae [14] = assay: Antibacterial activity against beta-lactamase-negative Klebsiella pneumoniae E359 incubated up to 7 days by agar dilution method; details: E359, 168 h
Klebsiella pneumoniae [15] = assay: Antibacterial activity against beta-lactamase-negative Klebsiella pneumoniae E362 assessed as mutant prevention concentration after overnight incubation
Klebsiella pneumoniae [16] = assay: Antibacterial activity against beta-lactamase-positive ESBL-negative Klebsiella pneumoniae E509 assessed as mutant prevention concentration after overnight incubation
Summary of the method: (§2)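 Overnight growth on blood trypticase soy agar (35°C, air) was resuspended in 0.9% saline and counted on drug-free Mueller-Hinton agar. […] Colonies were retested by agar dilution to confirm mutants. MPC was the lowest concentration preventing resistant-mutant growth.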

Klebsiella pneumoniae [17] = assay: Antibacterial activity against beta-lactamase-positive ESBL-positive Klebsiella pneumoniae E475 assessed as mutant prevention concentration after overnight incubation; summary of the method: as §2
Klebsiella pneumoniae [18] = assay: Antibacterial activity against beta-lactamase-positive ESBL-negative Klebsiella pneumoniae E477 assessed as mutant prevention concentration after overnight incubation; summary of the method: as §2
Klebsiella pneumoniae [19] = assay: Antibacterial activity against beta-lactamase-negative Klebsiella pneumoniae E420 assessed as mutant prevention concentration after overnight incubation; summary of the method: as §2
Klebsiella pneumoniae [20] = assay: Antibacterial activity against beta-lactamase-positive ESBL-positive Klebsiella pneumoniae E453 assessed as mutant prevention concentration after overnight incubation; summary of the method: as §2
Klebsiella pneumoniae [21] = assay: Antibacterial activity against beta-lactamase-positive ESBL-negative Klebsiella pneumoniae E511 assessed as mutant prevention concentration after overnight incubation; summary of the method: as §2
Escherichia coli [22] = assay: Antibacterial activity against beta-lactamase-negative Escherichia coli E344 assessed as mutant prevention concentration after overnight incubation
Escherichia coli [23] = assay: Antibacterial activity against beta-lactamase-positive ESBL-positive Escherichia coli E458 assessed as mutant prevention concentration after overnight incubation; summary of the method: as §2
Escherichia coli [24] = assay: Antibacterial activity against beta-lactamase-positive ESBL-negative Escherichia coli E412 assessed as mutant prevention concentration after overnight incubation; summary of the method: as §2
Escherichia coli [25] = assay: Antibacterial activity against beta-lactamase-negative Escherichia coli E425 assessed as mutant prevention concentration after overnight incubation
Escherichia coli [26] = assay: Antibacterial activity against beta-lactamase-positive ESBL-positive Escherichia coli E451 assessed as mutant prevention concentration after overnight incubation; summary of the method: as §2
Klebsiella pneumoniae [27] = assay: Antibacterial activity against beta-lactamase-negative Klebsiella pneumoniae E357 assessed as mutant prevention concentration after overnight incubation
Klebsiella pneumoniae [28] = assay: Antibacterial activity against beta-lactamase-negative Klebsiella pneumoniae E360 assessed as mutant prevention concentration after overnight incubation
Klebsiella pneumoniae [29] = assay: Antibacterial activity against beta-lactamase-negative Klebsiella pneumoniae E419 assessed as mutant prevention concentration after overnight incubation; summary of the method: as §2
Acinetobacter baumannii [30] = assay: Antibacterial activity against Acinetobacter baumannii A931 assessed as mutant prevention concentration after overnight incubation
Acinetobacter baumannii [31] = assay: Antibacterial activity against Acinetobacter baumannii A897 assessed as mutant prevention concentration after overnight incubation
Acinetobacter baumannii [32] = assay: Antibacterial activity against Acinetobacter baumannii A890 assessed as mutant prevention concentration after overnight incubation
Pseudomonas aeruginosa [33] = assay: Antibacterial activity against Pseudomonas aeruginosa P332 assessed as mutant prevention concentration after overnight incubation
Pseudomonas aeruginosa [34] = assay: Antibacterial activity against Pseudomonas aeruginosa P369 assessed as mutant prevention concentration after overnight incubation
Pseudomonas aeruginosa [35] = assay: Antibacterial activity against Pseudomonas aeruginosa P373 assessed as mutant prevention concentration after overnight incubation
Pseudomonas aeruginosa [36] = assay: Antibacterial activity against Pseudomonas aeruginosa P322 assessed as mutant prevention concentration after overnight incubation
Pseudomonas aeruginosa [37] = assay: Antibacterial activity against Pseudomonas aeruginosa P334 assessed as mutant prevention concentration after overnight incubation
Pseudomonas aeruginosa [38] = assay: Antibacterial activity against Pseudomonas aeruginosa P340 assessed as mutant prevention concentration after overnight incubation
Pseudomonas aeruginosa [39] = assay: Antibacterial activity against Pseudomonas aeruginosa P370 assessed as mutant prevention concentration after overnight incubation
Pseudomonas aeruginosa [40] = assay: Antibacterial activity against Pseudomonas aeruginosa P341 assessed as mutant prevention concentration after overnight incubation
Pseudomonas aeruginosa [41] = assay: Antibacterial activity against Pseudomonas aeruginosa P358 assessed as mutant prevention concentration after overnight incubation
Pseudomonas aeruginosa [42] = assay: Antibacterial activity against Pseudomonas aeruginosa P326 assessed as mutant prevention concentration after overnight incubation
Acinetobacter baumannii [43] = assay: Antibacterial activity against Acinetobacter baumannii A910 assessed as mutant prevention concentration after overnight incubation
Acinetobacter baumannii [44] = assay: Antibacterial activity against Acinetobacter baumannii A884 assessed as mutant prevention concentration after overnight incubation
Acinetobacter baumannii [45] = assay: Antibacterial activity against Acinetobacter baumannii A896 assessed as mutant prevention concentration after overnight incubation
Acinetobacter baumannii [46] = assay: Antibacterial activity against Acinetobacter baumannii A908 assessed as mutant prevention concentration after overnight incubation

C[C@@H](O)[C@H]1C(=O)N2C(C(=O)O)=C(S[C@@H]3CN[C@H](C(=O)Nc4cccc(C(=O)O)c4)C3)[C@H](C)[C@H]12
MIC (Escherichia coli [1]): 0.008 µg/mL (≈ 0.0168 µM)
MIC (Klebsiella pneumoniae [2]): 8 µg/mL (≈ 16.8 µM)
MIC (Klebsiella pneumoniae [3]): 0.5 µg/mL (≈ 1.05 µM)
MIC (Klebsiella pneumoniae [4]): 0.03 µg/mL (≈ 0.0631 µM)
MIC (Klebsiella pneumoniae [5]): 8 µg/mL (≈ 16.8 µM)
MIC (Escherichia coli [6]): 0.008 µg/mL (≈ 0.0168 µM)
MIC (Escherichia coli [7]): 0.016 µg/mL (≈ 0.0336 µM)
MIC (Escherichia coli [8]): 0.125 µg/mL (≈ 0.263 µM)
MIC (Escherichia coli [9]): 0.06 µg/mL (≈ 0.126 µM)
MIC (Escherichia coli [10]): 0.03 µg/mL (≈ 0.0631 µM)
MIC (Escherichia coli [11]): 0.06 µg/mL (≈ 0.126 µM)
MIC (Escherichia coli [12]): 0.03 µg/mL (≈ 0.0631 µM)
MIC (Escherichia coli [13]): 0.06 µg/mL (≈ 0.126 µM)
MIC (Klebsiella pneumoniae [14]): 0.016 µg/mL (≈ 0.0336 µM)
MPC (Klebsiella pneumoniae [15]): 0.06 µg/mL
MPC (Klebsiella pneumoniae [16]): 64 µg/mL
MPC (Klebsiella pneumoniae [17]): 16 µg/mL
MPC (Klebsiella pneumoniae [18]): 32 µg/mL
MPC (Klebsiella pneumoniae [19]): 0.03 µg/mL
MPC (Klebsiella pneumoniae [20]): 1 µg/mL
MPC (Klebsiella pneumoniae [21]): 64 µg/mL
MPC (Escherichia coli [22]): 0.03 µg/mL
MPC (Escherichia coli [23]): 0.5 µg/mL
MPC (Escherichia coli [24]): 1 µg/mL
MPC (Escherichia coli [25]): 0.03 µg/mL
MPC (Escherichia coli [26]): 1 µg/mL
MPC (Klebsiella pneumoniae [27]): 0.03 µg/mL
MPC (Klebsiella pneumoniae [28]): 0.03 µg/mL
MPC (Klebsiella pneumoniae [29]): 0.03 µg/mL

C[C@@H](O)[C@H]1C(=O)N2C(C(=O)O)=C(S[C@@H]3CN[C@H](CNS(N)(=O)=O)C3)[C@H](C)[C@H]12 [DORIPENEM]
MIC (Escherichia coli [1]): 0.03 µg/mL (≈ 0.0713 µM)
MIC (Klebsiella pneumoniae [2]): 2 µg/mL (≈ 4.76 µM)
MIC (Klebsiella pneumoniae [3]): 0.06 µg/mL (≈ 0.143 µM)
MIC (Klebsiella pneumoniae [4]): 0.06 µg/mL (≈ 0.143 µM)
MIC (Klebsiella pneumoniae [5]): 2 µg/mL (≈ 4.76 µM)
MIC (Escherichia coli [6]): 0.03 µg/mL (≈ 0.0713 µM)
MIC (Escherichia coli [7]): 0.03 µg/mL (≈ 0.0713 µM)
MIC (Escherichia coli [8]): 0.03 µg/mL (≈ 0.0713 µM)
MIC (Escherichia coli [9]): 0.06 µg/mL (≈ 0.143 µM)
MIC (Escherichia coli [10]): 0.03 µg/mL (≈ 0.0713 µM)
MIC (Escherichia coli [11]): 0.03 µg/mL (≈ 0.0713 µM)
MIC (Escherichia coli [12]): 0.03 µg/mL (≈ 0.0713 µM)
MIC (Escherichia coli [13]): 0.03 µg/mL (≈ 0.0713 µM)
MIC (Klebsiella pneumoniae [14]): 0.06 µg/mL (≈ 0.143 µM)
MPC (Acinetobacter baumannii [30]): 2 µg/mL
MPC (Acinetobacter baumannii [31]): 1 µg/mL
MPC (Acinetobacter baumannii [32]): 1 µg/mL
MPC (Klebsiella pneumoniae [15]): 0.125 µg/mL
MPC (Klebsiella pneumoniae [16]): >64 µg/mL
MPC (Klebsiella pneumoniae [17]): 16 µg/mL
MPC (Klebsiella pneumoniae [18]): >64 µg/mL
MPC (Klebsiella pneumoniae [19]): 0.06 µg/mL
MPC (Klebsiella pneumoniae [20]): 0.125 µg/mL
MPC (Klebsiella pneumoniae [21]): >64 µg/mL
MPC (Pseudomonas aeruginosa [33]): >4 µg/mL
MPC (Pseudomonas aeruginosa [34]): 2 µg/mL
MPC (Pseudomonas aeruginosa [35]): >4 µg/mL
MPC (Pseudomonas aeruginosa [36]): 4 µg/mL
MPC (Pseudomonas aeruginosa [37]): >2 µg/mL
MPC (Pseudomonas aeruginosa [38]): 1 µg/mL
MPC (Pseudomonas aeruginosa [39]): 4 µg/mL
MPC (Pseudomonas aeruginosa [40]): 8 µg/mL
MPC (Pseudomonas aeruginosa [41]): 64 µg/mL
MPC (Pseudomonas aeruginosa [42]): 16 µg/mL
MPC (Acinetobacter baumannii [43]): 4 µg/mL
MPC (Acinetobacter baumannii [44]): 4 µg/mL
MPC (Acinetobacter baumannii [45]): 1 µg/mL
MPC (Acinetobacter baumannii [46]): 1 µg/mL
MPC (Escherichia coli [22]): 0.06 µg/mL
MPC (Escherichia coli [23]): 0.06 µg/mL
MPC (Escherichia coli [24]): 0.125 µg/mL
MPC (Escherichia coli [25]): 0.06 µg/mL
MPC (Escherichia coli [26]): 0.06 µg/mL
MPC (Klebsiella pneumoniae [27]): 0.125 µg/mL
MPC (Klebsiella pneumoniae [28]): 0.125 µg/mL
MPC (Klebsiella pneumoniae [29]): 0.25 µg/mL
